# Measured values from ChEMBL document CHEMBL4177642, “Cyclic perylene diimide: Selective ligand for tetraplex DNA binding over double stranded DNA” (Bioorg Med Chem, 2017).
# Calls of active or inactive are those of the source. The rule behind the calls is not given here.
# What was measured:
# Quadruplex DNA [1] = assay: Binding affinity to human TA-core of telomeric sequence G-quadruplex DNA assessed as change in entropy at 100 uM in presence of K+ by isothermal titration calorimetric method; assay type: nucleic-acid assay
# Procedure, shortened: (§1)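 ITC at 25 °C: TA-core (10 μM in cell) annealed 95 °C 10 min, cooled 1.0 °C/min to 25 °C, in 50 mM AcOK-AcOH pH 5.5 (K+ lines) or AcONa-AcOH pH 5.5 (Na+ lines). Ligand at 100 μM in same buffer injected repeatedly (1.96 μL each). Solutions degassed 10 min; data fitted to an independent-site model.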
# Quadruplex DNA [2] = assay: Binding affinity to human TA-core of telomeric sequence G-quadruplex DNA assessed as change in enthalpy at 100 uM in presence of Na+ by isothermal titration calorimetric method; assay type: nucleic-acid assay; procedure, shortened: as §1
# Quadruplex DNA [3] = assay: Binding affinity to human TA-core of telomeric sequence G-quadruplex DNA assessed as change in melting temperature at 1.5 uM in presence of K+ by spectrophotometric analysis; assay type: nucleic-acid assay
# Procedure, shortened: (§2)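 Melting of 1.5 μM TA-core followed by CD at 288 nm in 50 mM Tris-HCl pH 7.4 with 20 mM KCl or 20 mM NaCl. Run without or with 1.5 μM ligand (1:1 ligand:DNA), heating at 60 °C/h, data every 0.5 °C, 1 cm cell.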
# Calf thymus DNA [4] = assay: Binding affinity to calf thymus duplex DNA assessed as change in the intensities of negative band formation at 280 nm up to 10 uM in presence of Na+ by CD spectroscopic method; assay type: ADME, nucleic-acid assay, Bos taurus; settings: cattle, 0.28 µM
# Quadruplex DNA [5] = assay: Binding affinity to human TA-core of telomeric sequence G-quadruplex DNA assessed as stabilization of antiparallel G-quadruplex structure by measuring increase in intensities of negative band at 240 nanometer up to 7.5 uM in presence of K+ by CD spectroscopic method; assay type: nucleic-acid assay
# DNA = assay: Binding affinity to Escherichia coli pUC19 duplex DNA assessed as unwinding of supercoiled DNA up to 40 uM after 1 hr in presence of human topoisomerase-1 by agarose gel electrophoresis; assay type: ADME, nucleic-acid assay
# Procedure, shortened: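 pUC19 plasmid (0.025 μg/μL) preincubated 5 min at 37 °C with human Topo I (0.25 units/μL, 0.01% BSA) in 35 mM Tris-HCl pH 8.0, 72 mM KCl, 5 mM MgCl2, 5 mM DTT, 5 mM spermidine. Ligand then added and incubated 1 h at 37 °C. Stopped with SDS, proteinase K digested, phenol/chloroform extracted, run on 1% agarose, GelStar-stained.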
# Calf thymus DNA [6] = assay: Binding affinity to calf thymus duplex DNA assessed as change in the intensities of positive band formation at 250 nm up to 10 uM in presence of Na+ by CD spectroscopic method; assay type: ADME, nucleic-acid assay, Bos taurus; settings: cattle, 0.25 µM
# Quadruplex DNA [7] = assay: Binding affinity to human TA-core of telomeric sequence G-quadruplex DNA assessed as stabilization of antiparallel structure formation up to 5 equiv by CD spectroscopic method; assay type: nucleic-acid assay
# Quadruplex DNA [8] = assay: Binding affinity to human TA-core of telomeric sequence G-quadruplex DNA assessed as stabilization of antiparallel G-quadruplex structure by measuring increase in intensities of positive band at 290 nanometer up to 7.5 uM in presence of K+ by CD spectroscopic method; assay type: nucleic-acid assay
# Quadruplex DNA [9] = assay: Binding affinity to human TA-core of telomeric sequence G-quadruplex DNA assessed as change in enthalpy at 100 uM in presence of K+ by isothermal titration calorimetric method; assay type: nucleic-acid assay; procedure, shortened: as §1
# [10] = Binding affinity to 27-mer DNA hairpin (unknown origin) at 100 uM in presence of K+ by isothermal titration calorimetric method
# Calf thymus DNA [11] = assay: Binding affinity to calf thymus duplex DNA assessed as change in the intensities of negative band formation at 280 nm up to 10 uM by CD spectroscopic method; assay type: ADME, nucleic-acid assay, Bos taurus; settings: cattle, 0.28 µM
# Calf thymus DNA [12] = assay: Binding affinity to calf thymus duplex DNA assessed as hyperchromic shift at 550 nanometer at 5 uM in presence of 100 mM KCl by UV-vis spectrophotometric analysis relative to control; assay type: ADME, nucleic-acid assay, Bos taurus; settings: cattle
# Procedure, shortened: (§3)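 Absorption spectra at 25 °C of 5.0 μM ligand in 50 mM Tris-HCl pH 7.4, 0.10 M KCl, titrated with TA-core (0–15.7 μM) or CT-DNA (0–323.4 μM; concentration in base pairs).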
# Quadruplex DNA [13] = assay: Binding affinity to human TA-core of telomeric sequence G-quadruplex DNA assessed as change in melting temperature at 1.5 uM in presence of Na+ by spectrophotometric analysis; assay type: nucleic-acid assay; procedure, shortened: as §2
# [14] = Binding affinity to 27-mer DNA hairpin (unknown origin) at 100 uM in presence of Na+ by isothermal titration calorimetric method
# Calf thymus DNA [15] = assay: Binding affinity to calf thymus duplex DNA assessed as red shift at 500 nanometer at 5 uM in presence of 100 mM KCl by UV-vis spectrophotometric analysis; assay type: ADME, nucleic-acid assay, Bos taurus; settings: cattle; procedure, shortened: as §3
# Calf thymus DNA [16] = assay: Binding affinity to calf thymus duplex DNA assessed as hypochromic shift at 500 nanometer at 5 uM in presence of 100 mM KCl by UV-vis spectrophotometric analysis relative to control; assay type: ADME, nucleic-acid assay, Bos taurus; settings: cattle; procedure, shortened: as §3
# Quadruplex DNA [17] = assay: Binding affinity to human TA-core of telomeric sequence G-quadruplex DNA assessed as hyperchromic shift at 550 nanometer at 5 uM in presence of 100 mM KCl by UV-vis spectrophotometric analysis relative to control; assay type: nucleic-acid assay; procedure, shortened: as §3
# Quadruplex DNA [18] = assay: Binding affinity to human TA-core of telomeric sequence G-quadruplex DNA assessed as hypochromic shift at 500 nanometer at 5 uM in presence of 100 mM KCl by UV-vis spectrophotometric analysis relative to control; assay type: nucleic-acid assay; procedure, shortened: as §3
# Quadruplex DNA [19] = assay: Binding affinity to human TA-core of telomeric sequence G-quadruplex DNA assessed as isosbestic point at 5 uM in presence of 100 mM KCl by UV-vis spectrophotometric analysis; assay type: nucleic-acid assay; procedure, shortened: as §3
# Calf thymus DNA [20] = assay: Binding affinity to calf thymus duplex DNA assessed as change in the intensities of positive band formation at 250 nm up to 10 uM in presence of K+ by CD spectroscopic method; assay type: ADME, nucleic-acid assay, Bos taurus; settings: cattle, 0.25 µM
# [21] = Selectivity ratio of binding constant for human TA-core of telomeric sequence G-quadruplex DNA to binding conctant for calf thymus duplex DNA
# Quadruplex DNA [22] = assay: Binding affinity to human TA-core of telomeric sequence G-quadruplex DNA assessed as red shift at 500 nanometer at 5 uM in presence of 100 mM KCl by UV-vis spectrophotometric analysis; assay type: nucleic-acid assay; procedure, shortened: as §3
# Quadruplex DNA [23] = assay: Binding affinity to human TA-core of telomeric sequence G-quadruplex DNA assessed as stabilization of antiparallel structure formation up to 4.5 uM in presence of Na+ by CD spectroscopic method; assay type: nucleic-acid assay
# [24] = system: double-stranded DNA oligonucleotide dsOligo (synthetic); assay: Binding affinity to synthetic duplex DNA oligonucleotide dsOligo assessed as change in melting temperature at 1.5 uM in presence of K+ by spectrophotometric analysis
# [25] = Inhibition of telomerase (unknown origin) by TRAP assay; design: species or system Homo sapiens
# Procedure, shortened: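 TRAP with a TRAPeze kit, using positive-control cell lysate (250 cells per reaction). Extension 30 °C 1 h, then 35 PCR cycles. Products run on 12.5% PAGE, GelStar-stained and analyzed per kit.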
# Quadruplex DNA [26] = assay: Binding affinity to human TA-core of telomeric sequence G-quadruplex DNA assessed as change in entropy at 100 uM in presence of Na+ by isothermal titration calorimetric method; assay type: nucleic-acid assay; procedure, shortened: as §1
# Calf thymus DNA [27] = assay: Binding affinity to calf thymus duplex DNA assessed as change in the intensities of positive band formation at 250 nm up to 10 uM by CD spectroscopic method; assay type: ADME, nucleic-acid assay, Bos taurus; settings: cattle, 0.25 µM
# Calf thymus DNA [28] = assay: Binding affinity to calf thymus duplex DNA assessed as isosbestic point at 5 uM by UV-vis spectrophotometric analysis; assay type: ADME, nucleic-acid assay, Bos taurus; settings: cattle; procedure, shortened: as §3
# Calf thymus DNA [29] = assay: Binding affinity to calf thymus duplex DNA assessed as change in the intensities of negative band formation at 280 nm up to 10 uM in presence of K+ by CD spectroscopic method; assay type: ADME, nucleic-acid assay, Bos taurus; settings: cattle, 0.28 µM
# [30] = system: double-stranded DNA oligonucleotide dsOligo (synthetic); assay: Binding affinity to synthetic duplex DNA oligonucleotide dsOligo assessed as increase in melting temperature at 3 to 4.5 uM in presence of K+ by spectrophotometric analysis
compound,measurement,setting,value
O=C1CCCCCC(=O)NCCCN2CCN(CCCN3C(=O)c4ccc5c6ccc7c8c(ccc(c9ccc(c4c59)C3=O)c86)C(=O)N(CCCN3CCN(CCCN1)CC3)C7=O)CC2,-TdeltaS,Quadruplex DNA [1],-1.56 kcal/mol
same,deltaH,Quadruplex DNA [2],-7.14 kcal/mol
same,ΔTm,Quadruplex DNA [3],21 °C
same,Activity,Calf thymus DNA [4],Not Active
same,Activity,Quadruplex DNA [5],Active
same,Activity,DNA,Not Active
same,Activity,Calf thymus DNA [6],Not Active
same,Activity,Quadruplex DNA [7],Active
same,Activity,Quadruplex DNA [8],Active
same,deltaH,Quadruplex DNA [9],-6.71 kcal/mol
same,Activity,[10],inactive
same,Activity,Calf thymus DNA [11],Not Active
same,Activity,Calf thymus DNA [12],29%
same,ΔTm,Quadruplex DNA [13],14 °C
same,Activity,[14],inactive
same,Activity,Calf thymus DNA [15],8 nm
same,Activity,Calf thymus DNA [16],50%
same,Activity,Quadruplex DNA [17],55%
same,Activity,Quadruplex DNA [18],42%
same,Activity,Quadruplex DNA [19],510 nm
same,Activity,Calf thymus DNA [20],Not Active
same,Selectivity ratio,[21],900
same,Activity,Quadruplex DNA [22],13 nm
same,Activity,Quadruplex DNA [23],Active
same,deltaTm,[24],-1 °C
same,IC50,[25],240 nM
same,-TdeltaS,Quadruplex DNA [26],-1.7 kcal/mol
same,Activity,Calf thymus DNA [27],Not Active
same,Activity,Calf thymus DNA [28],520 nm
same,Activity,Calf thymus DNA [29],Not Active
same,Activity,[30],Not Active
